Compound activity (PubChem BioAssay)
Hits are enriched below; roughly 1.8% of the tested compounds scored in any of these assays.
GalR3 antag – antagonists of human GalR3; O60755; HEK293 GalR3-CNG cAMP membrane potential fluorescence; galR3 body fused to GalR1 C-terminus; inhibition, % at 3 µM; actives 0.44% (n = 360,000); AID 651719;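 active = inhibition above the screen-wide average plus 3 SD, cut at about 13% in these data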;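 also: forskolin and galanin both at EC90 stimulate the cells; cAMP rise reported by CNG channel membrane potential dye signal; 0% = forskolin plus galanin with DMSO and 100% = forskolin alone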
Target sequence (O60755 1-299 limits assumed): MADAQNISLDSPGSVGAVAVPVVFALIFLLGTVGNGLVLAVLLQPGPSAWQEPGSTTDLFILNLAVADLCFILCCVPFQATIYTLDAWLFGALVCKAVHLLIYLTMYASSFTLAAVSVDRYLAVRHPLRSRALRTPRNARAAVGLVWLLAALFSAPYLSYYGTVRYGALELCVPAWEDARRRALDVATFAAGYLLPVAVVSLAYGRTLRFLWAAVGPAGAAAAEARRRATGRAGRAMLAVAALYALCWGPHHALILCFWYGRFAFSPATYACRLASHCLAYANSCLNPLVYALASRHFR
NR2E3 ag-1 – human photoreceptor-specific nuclear receptor agonism; inhibition of corepressor binding, % at 3.98 µM; actives 0.35% (n = 360,000); Q9Y5X4; AID 602229; CHO-S Gal4-NCOR/VP16-NR2E3 two-hybrid, luciferase;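 active = inhibition above the mean of all tested compounds plus 3 SD, cut at about 70% in these data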;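 also: 0% = DMSO with NR2E3 transfected cells and 100% = cells lacking NR2E3 construct; higher means lower luciferase signal from less NR2E3 corepressor binding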
NR1D1 modulator – modulators of human Rev-erb alpha DNA binding; P20393; Rev-erbα–FITC-DNA binding, fluorescence polarization, 90 min; activity, % at 10 µM; actives 0.79% (n = 370,000); AID 1259318;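 active = activity above about 14%, limit read from the data; passing the limit was not always enough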;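 also: 0% = DMSO wells with 35 nM protein and 100% = DMSO wells with 750 nM protein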
PG9 Ab binder – PG9 antibody binding by small molecule; AID 624416; TR-FRET gp120-PG9 antibody binding; inhibition, % at 6.7 µM; actives 0.43% (n = 360,000); in the data active = inhibition above about 8.5%
NR2E3 ag-2 – activates human photoreceptor nuclear receptor NR2E3. Q9Y5X4. GST-NR2E3/biotin-RetCOR TR-FRET, 1536-well. inhibition of corepressor binding, % at 4.78 µM. actives 0.12% (n = 320,000). AID 2300;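 active = percent inhibition above the cutoff of mean plus 3 SD of all tested compounds, set per screening campaign, cut at about 20% in these data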;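 also: 0% = DMSO wells and 100% = biotin wells as full block of FRET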
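Test system: GST-NR2E3 and biotin-RetCOR proteins | Quantity: 1.35 nM GST-tagged NR2E3 final | Medium: Tris pH 7.5 | Also added: 7 nM biotin-RetCOR | Dosing: Compound at 4.8 µM, single dose | Timing: 5 h at 4 °C | Detection: Time-resolved FRET | Read-out basis: Percent inhibition | Benchmarks: Biotin wells as high control, 0.6% DMSO wells as low control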
Rev-erbA confirm – confirmation of modulators of human Rev-erb alpha DNA binding; shares compounds with NR1D1 modulator; Rev-erb alpha FITC-DNA binding, fluorescence polarization, 90 min; activation, % at 25 µM; actives 61% (n = 3,000); AID 1259319;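 active = activation at or above a set limit, or at least 3 SD above the negative control mean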;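 also: 0% = 35 nM protein with DMSO and 100% = 750 nM protein high control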
RORg DNA counter – counter-screen for Rev-erb alpha modulators: RORgamma DNA binding. actives 8% (n = 910). purified RORgamma protein-FITC-DNA binding, fluorescence polarization. shares compounds with NR1D1 modulator. IC50, µM;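 active = Compounds whose fitted half-maximal concentration for disrupting protein-DNA binding is below 10 micromolar; the record names Rev-erb in its text, so the target is in doubt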
* marks the source's active call; other numbers are inactive results.

Cn1c(SCC(=O)NC2CCCCC2)nnc1-c1cc2cc(Cl)ccc2o1 was read as GalR3 antag -2.7, NR2E3 ag-1 -2.2, NR1D1 modulator 100.5*, PG9 Ab binder -1.2, NR2E3 ag-2 0.2 and Rev-erbA confirm 26.6*.
`CN1CCCCC(NC(=O)CSc2ccccc2)C1=O` (stereo unspecified) gave GalR3 antag -3.4, NR1D1 modulator 9.5 and PG9 Ab binder -2.0.
Screening Cc1cc2nc3c(=O)n(CCc4ccccc4)c(=O)[nH]c3nc2cc1N returned GalR3 antag 0.5, NR2E3 ag-1 -32.2, NR1D1 modulator 37.8*, PG9 Ab binder -6.5, NR2E3 ag-2 -1.9, Rev-erbA confirm 33.9* and RORg DNA counter 2.13*.
`Cc1ccc(-n2c(Cc3cccs3)nnc2SCc2ccc(Br)cc2)cc1` gave NR1D1 modulator 4.6.
For C=CCSc1nc(N)c(C#N)c(-c2ccccc2)c1C#N the results were GalR3 antag 0.9, NR2E3 ag-1 -25.6, NR1D1 modulator 49.9*, PG9 Ab binder 3.9, NR2E3 ag-2 4.6, Rev-erbA confirm 32.1* and RORg DNA counter >40.
Screening NC(=O)c1cc[n+](CC2=C(C(=O)O)N3C(=O)[C@@H](NC(=O)Cc4cccs4)[C@H]3SC2)cc1 returned NR1D1 modulator -1.7.
For N#Cc1c(N)nc(SCC(=O)C23CC4CC(CC(C4)C2)C3)c(C#N)c1-c1ccc(Cl)cc1 the results were GalR3 antag -2.3, NR2E3 ag-1 -27.9, NR1D1 modulator 81.1*, PG9 Ab binder -1.0, NR2E3 ag-2 0.1, Rev-erbA confirm 43.6* and RORg DNA counter >40.
For CCOC(=O)C1CCN(C(c2cc3ccc(C)c(C)c3[nH]c2=O)c2nnnn2C2CCCCC2)CC1 (stereo unspecified) the results were GalR3 antag -5.8, NR2E3 ag-1 2.3, NR1D1 modulator 68.9*, PG9 Ab binder -1.9, NR2E3 ag-2 -2.2 and Rev-erbA confirm 96.9*.
`CC1(C)Cc2c(sc3nc(-c4cc5ccccc5o4)n(N)c(=O)c23)CO1` gave GalR3 antag -2.0, NR2E3 ag-1 -35.9, NR1D1 modulator 47.8*, PG9 Ab binder 0.3, NR2E3 ag-2 1.6 and Rev-erbA confirm 25.6*.
`CC(C)NC(=O)CSc1nc(-c2cccs2)cc(-c2ccccc2)c1C#N` gave GalR3 antag -5.6, NR2E3 ag-1 -14.8, NR1D1 modulator 59.6*, PG9 Ab binder 0.0, NR2E3 ag-2 -0.1, Rev-erbA confirm 46.8* and RORg DNA counter >40.
For O=C(Nc1cc(Cl)cc(Cl)c1)Nc1cnccn1 the results were GalR3 antag -0.7, NR2E3 ag-1 0.0, NR1D1 modulator 12.4*, PG9 Ab binder -3.0, NR2E3 ag-2 3.1 and Rev-erbA confirm 2.1.
Screening Cn1cc(C(=O)NCc2cccs2)c(=O)c2cc(S(=O)(=O)N3CCCC3)ccc21 returned GalR3 antag -2.0, NR2E3 ag-1 -18.2, NR1D1 modulator 28.1*, PG9 Ab binder -1.2, NR2E3 ag-2 -3.1 and Rev-erbA confirm 24.6*.
For CCOC(=O)c1sc2ccc(S(=O)(=O)N3CC(C)CC(C)C3)cc2c1N (stereo unspecified) the results were GalR3 antag 1.9, NR2E3 ag-1 5.8, NR1D1 modulator 27.8*, PG9 Ab binder -1.0, NR2E3 ag-2 -0.4 and Rev-erbA confirm 18.2*.
For COc1ccc(NC(=S)Nc2cc(S(=O)(=O)N3CCCCC3)ccc2OC)cc1 the results were NR2E3 ag-2 -2.8.
`Cn1nc(C(C)(C)C)cc1NC(=O)C1(C)CCN1C(=O)c1ccccc1CCc1ccccc1` (stereo unspecified) gave GalR3 antag -2.3, NR2E3 ag-1 -11.3, NR1D1 modulator 19.7*, PG9 Ab binder -0.9 and Rev-erbA confirm -1.3.
C/C=C(/C)C(=O)O[C@@H]1[C@H](OC(C)=O)[C@@]2(CO)C(CC1(C)C)C1=CCC3[C@@]4(C)CC[C@H](O[C@@H]5O[C@H](C(=O)O)[C@@H](O[C@@H]6O[C@H](CO)[C@@H](O)[C@H](O)[C@H]6O)[C@H](O)[C@H]5O[C@@H]5O[C@H](CO)[C@@H](O)[C@H](O)[C@H]5O)[C@](C)(CO)C4CC[C@@]3(C)[C@]1(C)C[C@H]2O (stereo partly specified) was read as NR1D1 modulator 1.2.
Screening O=C(c1cccs1)N1CCN(c2ccc([N+](=O)[O-])cc2F)CC1 returned GalR3 antag -6.5, NR2E3 ag-1 -8.0, NR1D1 modulator -3.0, PG9 Ab binder 0.5 and NR2E3 ag-2 1.8.
`C=C[C@@]1(C)CC(=O)[C@]2(O)[C@@]3(C)[C@@H](O)CCC(C)(C)[C@@H]3[C@H](OC(=O)CCN(C)C)[C@H](OC(C)=O)[C@@]2(C)O1` gave NR1D1 modulator 2.9.
